Source: ChEMBL document CHEMBL1133514, “Activation mechanisms of nucleoside phosphoramidate prodrugs” (J Med Chem, 2000)

Legend:
[1] = Rate constants determined using 31P NMR Kinetics experiments at 37 degrees Centigrade; assay type: ADME
Procedure, shortened: (§1)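 Compound (0.015-0.076 mmol) dissolved in about 90 µL CH3CN or THF, then diluted to 0.50 mL with 0.1-0.4 M cacodylate or acetate buffer; pH 7.4 target (7.0-8.0 accepted), 37 °C. Monitored by 31P NMR every 2.5 min for 30 min, then every 5 min; relative peak areas fitted by least squares to first-order kinetics to give rate constants and t1/2.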

[2] = Half-life period for the compound was determined; assay type: ADME; procedure, shortened: as §1

Structure (SMILES) | K [1] [min⁻¹] | half-life [2] [min]
CN(CCBr)P(=O)(OCC1CCCO1)On1nnc2ccccc21 (centres undefined) | 0.094 | 7.4
O=P(O)(OCC1CCCO1)On1nnc2ccccc21 (centres undefined) | 0.011 | 61
COP(=O)(OCC1CCCO1)N(C)CCO (centres undefined) | 0.43 | 1.6
Cc1cn([C@H]2C[C@H](O)[C@@H](COP(=O)(On3nnc4ccccc43)N(C)CCBr)O2)c(=O)[nH]c1=O (some centres undefined) | 0.15 | 4.7
Cc1cn([C@H]2C[C@H](O)[C@@H](COP(=O)(O)On3nnc4ccccc43)O2)c(=O)[nH]c1=O | 0.0042 | 164
Cc1cn([C@H]2C[C@H](O)[C@@H](COP(=O)(O)N(C)CCBr)O2)c(=O)[nH]c1=O | 0.2 | 3.4
CCN(CC)CC.Cc1cn([C@H]2C[C@H](O)[C@@H](COP(=O)(O)N(C)CCBr)O2)c(=O)[nH]c1=O | 0.19 | 3.7
